# Test results taken from ChEMBL document CHEMBL4715895, “Synthesis of erythro- B13 enantiomers and stereospecific action of full set of B13-isomers in MCF7 breast carcinoma cells: Cellular metabolism and effects on sphingolipids” (Bioorg Med Chem, 2021).
# Columns and labels:
# [1] = Drug metabolism in human MCF7 cells assessed as ceramidase-mediated C16 metabolite formation at 1 to 10 uM after 24 hrs by UHPLC-MS/MS analysis; format: ADME, cell-based; conditions: mcf7, 24 h, dose 1-10 µM
# [2] = Drug metabolism in human MCF7 cells assessed as ceramidase mediated C24:1 metabolite formation after 24 hrs by UHPLC-MS/MS analysis; format: ADME, cell-based; conditions: mcf7, 24 h
# Method in brief: (§1)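 Cells were treated with 10uM of each isomer for 24h, then pellets were collected and lipids extracted. C16 and C24:1 analogs were quantified by UHPLC-MS/MS as pmol/nmol lipid phosphate, referenced against standards. Values are means ± st dev of triplicates from 3 separate experiments.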
# [3] = Drug metabolism in human MCF7 cells assessed as ceramidase mediated C16 metabolite formation after 24 hrs by UHPLC-MS/MS analysis; format: ADME, cell-based; conditions: mcf7, 24 h; method in brief: as §1
# [4] = Drug metabolism in human MCF7 cells assessed as reduction in endogenous sphingosine level at 1 to 10 uM after 24 hrs by UHPLC-MS/MS analysis; format: ADME, cell-based; conditions: mcf7, 24 h, dose 1-10 µM
# Method in brief: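 Isomers were applied at 1, 5 and 10uM for 24h. Endogenous Sph was measured in extracted pellet lipids by UHPLC-MS/MS (pmol/nmol lipid phosphate); the Cer/Sph ratio was also calculated. Values are triplicate means ± st dev versus control.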
# [5] = Drug uptake in human MCF7 cells at 1 to 10 uM after 24 hrs by HPLC-MS/MS analysis; format: ADME, cell-based; conditions: mcf7, 24 h, dose 1-10 µM
# Method in brief: (§2)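 MCF7 cells received 1, 5 or 10uM of each isomer for 1h or 24h as stated. Intracellular isomer levels were quantified by UHPLC-MS/MS of lipid extracts from cell pellets. Data are means ± st dev of triplicates.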
# [6] = system: MCF7; test: Antiproliferative activity against human MCF7 cells assessed as growth inhibition after 72 hrs by MTT assay; format: functional, cell-based; conditions: MCF7, 72 h
# Method in brief: (§3)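 MCF7 (RPMI 1640 with 10% FBS, 2mM L-glutamine, 37°C, 5% CO2) harvested in exponential growth, then exposed to each B13 stereoisomer for the stated time. Viable cells were quantified by MTT and expressed as % of untreated control (means ± st dev, 5 replicates). IC50 values were derived per time point.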
# [7] = system: MCF7; test: Antiproliferative activity against human MCF7 cells assessed as growth inhibition after 48 hrs by MTT assay; format: functional, cell-based; conditions: MCF7, 48 h
# [8] = system: MCF7; test: Antiproliferative activity against human MCF7 cells assessed as growth inhibition after 24 hrs by MTT assay; format: functional, cell-based; conditions: MCF7, 24 h; method in brief: as §3
# [9] = Drug uptake in human MCF7 cells at 1 to 10 uM after 1 hr by HPLC-MS/MS analysis; format: ADME, cell-based; conditions: mcf7, 1 h, dose 1-10 µM; method in brief: as §2
# [10] = Drug metabolism in human MCF7 cells assessed as reduction in elevation of C26-ceramide metabolite formation at 10 uM after 1 hr by UHPLC-MS/MS analysis; format: ADME, cell-based; conditions: mcf7, 1 h
# Method in brief: (§4)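 After 1h of exposure to 10uM of each isomer, MCF7 pellets were extracted. Endogenous Cn-Cer and Cn-dhCer species were quantified by UHPLC-MS/MS as pmol/nmol lipid phosphate. Results are triplicate means ± st dev versus control.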
# [11] = Drug metabolism in human MCF7 cells assessed as increase in C16-ceramide metabolite formation at 10 uM after 1 hr by UHPLC-MS/MS analysis; format: ADME, cell-based; conditions: mcf7, 1 h; method in brief: as §4
# [12] = Drug metabolism in human MCF7 cells assessed as increase in C14-ceramide metabolite formation at 10 uM after 1 hr by UHPLC-MS/MS analysis; format: ADME, cell-based; conditions: mcf7, 1 h; method in brief: as §4
# [13] = Drugmetabolism in human MCF7 cells assessed as formation of phosphorylated free sphingoid base at 1 to 10 uM after 24 hrs by UHPLC-MS/MS analysis; format: ADME, cell-based; conditions: mcf7, 24 h, dose 1-10 µM
# [14] = Drug metabolism in human MCF7 cells assessed as increase in C26-dihydroceramide elevation at 10 uM after 1 hr by UHPLC-MS/MS analysis; format: ADME, cell-based; conditions: mcf7, 1 h; method in brief: as §4
# [15] = Drug metabolism in human MCF7 cells assessed as increase in C26:1-dihydroceramide elevation at 10 uM after 1 hr by UHPLC-MS/MS analysis; format: ADME, cell-based; conditions: mcf7, 1 h; method in brief: as §4
# [16] = Drug metabolism in human MCF7 cells assessed as increase in C24-dihydroceramide elevation at 10 uM after 1 hr by UHPLC-MS/MS analysis; format: ADME, cell-based; conditions: mcf7, 1 h; method in brief: as §4
# [17] = Drug metabolism in human MCF7 cells assessed as increase in C24:1-dihydroceramide elevation at 10 uM after 1 hr by UHPLC-MS/MS analysis; format: ADME, cell-based; conditions: mcf7, 1 h; method in brief: as §4
# [18] = Drug metabolism in human MCF7 cells assessed as elevation of =<C18-ceramide metabolite at 10 uM after 24 hr by UHPLC-MS/MS analysis; format: ADME, cell-based; conditions: mcf7, 24 h
# Method in brief: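 Each isomer was given at 10uM to MCF7 cells for 24h. Lipid extracts of the cell pellets were profiled by UHPLC-MS/MS for Cn-Cer species, normalized to lipid phosphate (pmol/nmol). Data are means ± st dev of triplicates, compared with vehicle control (p<0.05).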
Drug metabolism [1],Drug metabolism [2],Drug metabolism [3],Drug metabolism [4],Drug uptake [5],IC50 [6],IC50 [7],IC50 [8],Drug uptake [9],Drug metabolism [10],Drug metabolism [11],Drug metabolism [12],Drug metabolism [13],Drug metabolism [14],Drug metabolism [15],Drug metabolism [16],Drug metabolism [17],Drug metabolism [18],SMILES
Metabolite_Detected,Metabolite_Detected,Metabolite_Detected,Metabolite_Detected,Active,46.6 µM,43.6 µM,54.1 µM,Active,–,–,–,–,–,–,–,–,–,CCCCCCCCCCCCCC(=O)N[C@@H](CO)[C@@H](O)c1ccc([N+](=O)[O-])cc1
Metabolite_Detected,Metabolite_Detected,Metabolite_Detected,Metabolite_Detected,Active,37 µM,35.6 µM,42.3 µM,Active,Metabolite_Detected,Metabolite_Detected,Metabolite_Detected,–,–,–,–,–,–,CCCCCCCCCCCCCC(=O)N[C@H](CO)[C@H](O)c1ccc([N+](=O)[O-])cc1
Metabolite_Detected,Metabolite_Detected,Metabolite_Detected,Metabolite_Detected,Active,13.5 µM,13.1 µM,18 µM,Active,–,–,–,–,–,–,–,–,–,CCCCCCCCCCCCCC(=O)N[C@H](CO)[C@@H](O)c1ccc([N+](=O)[O-])cc1
Metabolite_Detected,Metabolite_Detected,Metabolite_Detected,–,Not Active,9.39 µM,8.08 µM,10.2 µM,Active,–,–,–,Metabolite_Detected,Metabolite_Detected,Metabolite_Detected,Metabolite_Detected,Metabolite_Detected,Metabolite_Detected,CCCCCCCCCCCCCC(=O)N[C@@H](CO)[C@H](O)c1ccc([N+](=O)[O-])cc1
